The chains are these.
B1: tRNA (parent)
chain: GUUCCGUUGGCGUAAUGGUAACGCGUCUCCCUCCUAAGGAGAAGACUGCGGGUUCGAGUCCCGUACGGAACG

Variants at the floor of the assay were thinned out. Where only a bound is given, the exact number is not on record here.

Consider 167 variants from the RNAGym collection of RNA variant scans (doi:10.1126/science.aae0568).

In the data set the parent is B1. Description: yeast fitness relative to wild type (ratio to wild type); higher = fitter; tRNA-Arg(CCU), competitive growth, 37 C, YPD. Summed up: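 Genotype frequency changes were the basis for Darwinian fitness relative to wild type. The frequencies came from 100-nucleotide paired-end sequencing of gene amplicons from the start population and each end population of pooled yeast strains with tRNA-Arg(CCU) gene variants at the native locus. Competition ran in YPD at 37°C for 24 hours in six replicates, genotypes needed ≥ 100 starting reads, and estimates < 0.5 were set to 0.5.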
In the case of C4U U7A C62G, the yeast fitness is not above 0.5.

With C4U G25A A69C, the yeast fitness came to 0.761.

Consider C5A A15C C62U, for which the yeast fitness is not above 0.5.

For C4U U28G C60A, the yeast fitness is 0.503.

For the variant C4U U32A U64G, the yeast fitness was not above 0.5.

For C4U G12C A45C C49U, the yeast fitness was not above 0.5.

Turning to C4U G25C G67A, the yeast fitness came to 0.719.

For C4U G17A C34A A57U, the yeast fitness was not above 0.5.

For C4U G12A C27G C34A C49A C66U, the yeast fitness was not above 0.5.

For C4U U19A C31G A65C C66U, the yeast fitness was not above 0.5.

With C4U G58C U64A, the yeast fitness turned out to be 0.848.

As to C4U G18C G38A A40C A65G, the yeast fitness is not above 0.5.

On to C4U G18C C24U C61G, for which the yeast fitness is not above 0.5.

As to C4U G25A A36G, the yeast fitness was 0.641.

With C4U U13C C66U A70C, the yeast fitness was found to be 0.618.

Consider C4U U13A A14U U32A G58C, for which the yeast fitness is not above 0.5.

As for C4U U26G C29U A65U, the yeast fitness was not above 0.5.

For C4U U47C G52C C61A, the yeast fitness is not above 0.5.

As for C4U G9C C61G, the yeast fitness is not above 0.5.

As to C5A A15G C24G C29U C34G U35C C46G, the yeast fitness was 0.527.

Regarding C4U U26A A37G, the yeast fitness is not above 0.5.

Consider C4U U13G A36U, for which the yeast fitness was determined as 0.655.

C4U U8A A14U A20C A36C A43C G58C C61A: the yeast fitness is not above 0.5.

As for C4U G10C A15G A20U A21G C33U U47C A57C, the yeast fitness was not above 0.5.

C4U G10A C24U C46G G58A: the yeast fitness was not above 0.5.

On to C4U G18A A21C A65C, for which the yeast fitness was not above 0.5.

With C4U U16C G48C, the yeast fitness is 0.702.

Regarding C4U G12A G48C, the yeast fitness came out at 0.648.

On to C4U U35C C61A, for which the yeast fitness came out at 0.555.

With C4U G12A C24A G67C, the yeast fitness was not above 0.5.

C4U U8A C30U U32G U35A C62U A69C: the yeast fitness was not above 0.5.

For the variant C5A A14G C22G C62G, the yeast fitness is not above 0.5.

Turning to C4U G10C C31G G50C C66U, the yeast fitness was not above 0.5.

For the variant C4U U16A A40U, the yeast fitness stood at 0.666.

C4U U7C G10A A14U C27G A36G: the yeast fitness is 0.505.

As for C5A A15C A69U, the yeast fitness was 0.552.

With C4U G10A G39C, the yeast fitness is 0.627.

As for C4U G10A C60G C66G A69U, the yeast fitness was not above 0.5.

With C4U U35C A42G, the yeast fitness worked out at 0.581.

With C4U U26A G56A, the yeast fitness came out at 0.632.

Consider C5A A14C A15G G58C C60U C66G, for which the yeast fitness was not above 0.5.

With C4U G18A A69U, the yeast fitness was 0.743.

Regarding C4U U16G, the yeast fitness was found to be 1.05.

On to C4U U16A, for which the yeast fitness is 0.993.

As for C4U U16C, the yeast fitness was 1.02.

As for C4U U13C C29G G38C, the yeast fitness was not above 0.5.

As to C4U G10C U35C G41A C62G A70U, the yeast fitness was not above 0.5.

Regarding C4U G23C G39C G44A G67A, the yeast fitness was not above 0.5.

As for C4U G25A G41A G56C A65C, the yeast fitness is not above 0.5.

As for C4U U7A C33G A42C, the yeast fitness is not above 0.5.

Take C4U U28A C30U A57G: the yeast fitness was determined as 0.547.

C4U U54A: the yeast fitness was found to be 0.627.

C4U U28A C66U: the yeast fitness came to 0.658.

As for C5A A15C G67U, the yeast fitness was found to be 0.526.

On to C4U U16A G23A A36G C49G C61A, for which the yeast fitness was not above 0.5.

On to C5A A15C C30A A42U C55U C66A, for which the yeast fitness is not above 0.5.

For C4U U7A U54G, the yeast fitness is not above 0.5.

For C4U G52C G67C, the yeast fitness is not above 0.5.

For C4U U28C C30A, the yeast fitness is 0.755.

As for C4U G10A C24U C62U, the yeast fitness was 0.723.

Turning to C4U G18C C27U C33G A43C A70U, the yeast fitness is 0.659.

On to C5A A14G C24A, for which the yeast fitness worked out at 0.565.

Consider C4U U8A A37C, for which the yeast fitness came to 0.821.

As for C4U G39C U54C, the yeast fitness is not above 0.5.

For the variant C4U U7A C30G C34G A40C C66A A69C, the yeast fitness amounted to 0.559.

In the case of C4U G17C C22U A37C, the yeast fitness is not above 0.5.

With C4U G10C G17C C27G G38C U54G, the yeast fitness is not above 0.5.

On to C4U U13C C30G G48U A70U, for which the yeast fitness is not above 0.5.

C5A A15G C33U G44C: the yeast fitness is not above 0.5.

Consider C4U G44C C46A G56C, for which the yeast fitness was not above 0.5.

As to C4U G52A C60A, the yeast fitness turned out to be 0.823.

Turning to C4U G44C C55G A69U, the yeast fitness is not above 0.5.

Take C5A A15G C33A: the yeast fitness was not above 0.5.

In the case of C4U U28G A57G A69C, the yeast fitness was not above 0.5.

For the variant C4U G9C C24U C30G G51A C60U G67A, the yeast fitness was not above 0.5.

Regarding C4U U8A U32G U35A G68U, the yeast fitness was not above 0.5.

Turning to C4U U35A A36U C61U, the yeast fitness was not above 0.5.

On to C4U U19C A40U, for which the yeast fitness was 0.674.

As to C4U U13C C30G C55U, the yeast fitness was found to be 0.761.

Consider C4U G56A U59C A65C A70G, for which the yeast fitness is not above 0.5.

Turning to C4U U26A A69U, the yeast fitness was 0.641.

Turning to C4U G12C G51A A65C, the yeast fitness is not above 0.5.

As for C4U G10C C31G, the yeast fitness was not above 0.5.

As to C4U U19C C31A G41C C55A, the yeast fitness is not above 0.5.

In the case of C4U G51C, the yeast fitness was found to be 0.637.

Consider C4U G51A, for which the yeast fitness was 0.942.

C5A A15U: the yeast fitness came out at 0.626.

Consider C5A A15G, for which the yeast fitness turned out to be 0.779.

In the case of C4U G25A A70U, the yeast fitness came to 0.77.

Take C4U U47C C66U: the yeast fitness was determined as 0.766.

In the case of C5A A14G A40G G41A A45U U53C A57C, the yeast fitness was not above 0.5.

Regarding C4U U35C A36G G44C, the yeast fitness turned out to be 0.708.

C4U U7A U8A A40U C61U: the yeast fitness was not above 0.5.

C4U U64A A70U: the yeast fitness is 0.66.

As for C4U G52A A70C, the yeast fitness was 0.646.

For the variant C4U G56C, the yeast fitness is 0.655.

Turning to C4U G10C U35C G41A C49U, the yeast fitness is not above 0.5.

Take C4U U19A C29U C33G C62A: the yeast fitness is not above 0.5.

On to C5A A15U A21U C61U A69C, for which the yeast fitness was not above 0.5.

C4U U7A A36U A45U A57G A70G: the yeast fitness is not above 0.5.

As for C4U G10A C24U A69U, the yeast fitness amounted to 0.838.

C4U G10A C24U A69C: the yeast fitness worked out at 0.769.

Regarding C4U G10A C49A U53A G67A, the yeast fitness is not above 0.5.

Turning to C4U U26C A36C, the yeast fitness is not above 0.5.

As for C4U G18C A45U G52A A65U, the yeast fitness is not above 0.5.

On to C4U U8C A42C, for which the yeast fitness turned out to be 0.539.

Turning to C4U U8C A42G, the yeast fitness worked out at 0.69.

For the variant C4U U13A A14U C29U C30U A37G, the yeast fitness is not above 0.5.

Take C4U U26A C33A C34G: the yeast fitness is not above 0.5.

Regarding C4U G23A, the yeast fitness came out at 0.783.

Take C4U G52A C55U U64C: the yeast fitness is not above 0.5.

Take C4U U7G C34G: the yeast fitness was found to be 0.554.

As to C4U G38C G41A C61G, the yeast fitness turned out to be 0.707.

Take C4U U8G G12A: the yeast fitness is 0.539.

Regarding C5A A15C C66U, the yeast fitness was not above 0.5.

As to C4U G56A C60U, the yeast fitness is not above 0.5.

With C4U U8G G12A U54G, the yeast fitness was not above 0.5.

For C4U G17A G18A C34U G56C, the yeast fitness is not above 0.5.

On to C4U G44C A70C, for which the yeast fitness amounted to 0.782.

On to C4U G39C G48C, for which the yeast fitness is 0.537.

As to C4U U7G C34G A70U, the yeast fitness is not above 0.5.

On to C4U G48A C60G, for which the yeast fitness is not above 0.5.

Consider C4U G12A C27G C34A C49A C60G C61U, for which the yeast fitness is 0.522.

On to C4U G52A U59A, for which the yeast fitness was 0.592.

With C4U G39C, the yeast fitness stood at 0.829.

Regarding C4U G39A, the yeast fitness worked out at 0.982.

C4U U8A U13C C46A: the yeast fitness was 0.619.

C4U G39C C60U: the yeast fitness is not above 0.5.

Regarding C4U G10A C66U, the yeast fitness came out at 0.663.

Regarding C4U G41C G51C G58C, the yeast fitness is not above 0.5.

Regarding C4U U59C A69C, the yeast fitness amounted to 0.772.

In the case of C4U U16G A69C, the yeast fitness was determined as 0.645.

As for C4U G41C C55G, the yeast fitness was 0.539.

C4U G17A U19G A21G A43G G63A: the yeast fitness was not above 0.5.

As for C5A A14G G17C C29A C33G C34U A36U, the yeast fitness is 0.648.

Take C4U G25A G56A: the yeast fitness came out at 0.645.

As to C4U G18C A45C, the yeast fitness was not above 0.5.

On to C4U U26G C62G A70U, for which the yeast fitness was not above 0.5.

Turning to C4U G10A C24U G67A, the yeast fitness was determined as 0.751.

C4U G10A G51C U59G: the yeast fitness is not above 0.5.

For the variant C4U G63A C66U, the yeast fitness came out at 0.792.

For the variant C4U U26A C31G, the yeast fitness came to 0.603.

On to C4U G12A A20G C22U C62U A65C, for which the yeast fitness is not above 0.5.

Turning to C5A A14C C29A G41C, the yeast fitness worked out at 0.683.

On to C4U G18A C22U A40C G68C, for which the yeast fitness was 0.591.

In the case of C5A A14C A15G C49A, the yeast fitness was determined as 0.572.

Consider C4U U35C G50A C66A, for which the yeast fitness was 0.689.

Regarding C4U U28A, the yeast fitness was determined as 0.749.

Regarding C4U G12C U28G U32C C62G, the yeast fitness is not above 0.5.

Turning to C4U G48A G52C U54C, the yeast fitness was not above 0.5.

C4U G12C A20G U47A C49U A57U C61A: the yeast fitness was 0.572.

C4U G44A C46U A69C: the yeast fitness turned out to be 0.829.

Consider C4U U26G C29U A65U G68A, for which the yeast fitness was not above 0.5.

As to C4U G25A, the yeast fitness was determined as 0.895.

As to C4U U13A A14U C29U A37G G67A, the yeast fitness is not above 0.5.

On to C4U U8A A20G C24A G52C, for which the yeast fitness is 0.598.

For C4U U16A A37C, the yeast fitness was not above 0.5.

Regarding C4U U32C, the yeast fitness turned out to be 0.944.

Regarding C4U G12A C62G, the yeast fitness came to 0.53.

In the case of C4U U7G C34G C55U, the yeast fitness was 0.563.

C4U U26G U59C C62A: the yeast fitness came to 0.679.

In the case of C4U U32A C49U, the yeast fitness worked out at 0.61.

For C4U G9C C33G C49A A70G, the yeast fitness is not above 0.5.

In the case of C4U U16A A20U U28C U35C G39C A42C G48A, the yeast fitness was not above 0.5.

On to C4U G39C C49U, for which the yeast fitness is 0.62.

For the variant C4U U7A G10C C27G U32A, the yeast fitness was not above 0.5.

Regarding C5A A14G C24A G63A A69U, the yeast fitness was not above 0.5.
